Experiment [1] addresses T1, Histone-arginine methyltransferase CARM1 (Homo sapiens) (UniProt Q86X55).
T1 sequence (whole entry): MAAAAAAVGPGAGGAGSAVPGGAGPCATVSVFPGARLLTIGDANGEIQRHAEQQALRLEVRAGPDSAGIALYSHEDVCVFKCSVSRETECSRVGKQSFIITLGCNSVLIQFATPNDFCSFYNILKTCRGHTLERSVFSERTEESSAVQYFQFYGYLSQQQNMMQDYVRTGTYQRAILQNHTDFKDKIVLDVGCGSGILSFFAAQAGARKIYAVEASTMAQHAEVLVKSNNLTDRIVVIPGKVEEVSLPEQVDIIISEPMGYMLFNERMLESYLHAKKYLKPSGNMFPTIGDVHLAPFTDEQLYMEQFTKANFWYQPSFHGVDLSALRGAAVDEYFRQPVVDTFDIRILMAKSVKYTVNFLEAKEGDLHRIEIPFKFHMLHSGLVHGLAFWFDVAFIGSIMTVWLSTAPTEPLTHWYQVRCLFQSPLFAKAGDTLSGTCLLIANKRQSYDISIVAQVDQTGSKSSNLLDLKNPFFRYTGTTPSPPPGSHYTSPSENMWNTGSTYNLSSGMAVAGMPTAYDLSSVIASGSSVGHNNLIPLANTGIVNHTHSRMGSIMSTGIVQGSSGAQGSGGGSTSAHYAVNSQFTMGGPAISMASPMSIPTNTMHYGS
Put plainly: Inhibition of CARM1-mediated methylation of PABP1 at 20 uM after 90 mins by scintillation counting in presence of S-adenosyl-l-[methyl-3H]methionine. A digest of the protocol: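 Recombinant CARM1 with PABP1 substrate in PBS pH 7.4 containing [³H]AdoMet, compound at 20 μM. Incubated 90 min at 30 °C, then SDS-PAGE, PVDF transfer and overnight film fluorography. Substrate bands cut out for scintillation counting.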

Experiment [2] deals with T2, Histone-arginine methyltransferase CARM1 (Homo sapiens, UniProt Q86X55).
T2 sequence (Q86X55 whole entry): T1 sequence (whole entry)
Put plainly: Inhibition of CARM1-mediated methylation of PABP1 after 90 mins by scintillation counting in presence of S-adenosyl-l-[methyl-3H]methionine.

Experiment [3] has as its target Protein arginine N-methyltransferase 1 (Homo sapiens, UniProt Q99873). Put plainly: Inhibition of PRMT1-mediated methylation of NPL3 after 90 mins by scintillation counting in presence of S-adenosyl-l-[methyl-3H]methionine.
Experiment [4] has as its target T3, Histone-lysine N-methyltransferase SETD7 (Homo sapiens, UniProt Q8WTS6).
T3 sequence (Q8WTS6 whole entry): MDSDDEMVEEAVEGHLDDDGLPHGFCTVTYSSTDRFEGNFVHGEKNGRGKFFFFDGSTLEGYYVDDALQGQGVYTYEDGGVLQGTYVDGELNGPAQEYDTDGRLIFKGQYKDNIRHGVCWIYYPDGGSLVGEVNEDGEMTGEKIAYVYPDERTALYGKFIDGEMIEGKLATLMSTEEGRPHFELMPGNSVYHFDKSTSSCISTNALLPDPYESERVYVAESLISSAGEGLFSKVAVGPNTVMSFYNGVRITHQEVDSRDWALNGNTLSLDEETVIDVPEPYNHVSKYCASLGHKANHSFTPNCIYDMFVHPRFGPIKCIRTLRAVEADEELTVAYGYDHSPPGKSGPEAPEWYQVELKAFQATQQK
Put plainly: Inhibition of SET7-mediated methylation of histone H3 after 90 mins by scintillation counting in presence of S-adenosyl-l-[methyl-3H]methionine.

Structures are written as SMILES. Active and inactive are the calls of the source. The calls are words filed in the database; no cut-off is given here.

Usually IC50 stands for the point on the concentration scale where inhibition reaches its midpoint.

Sequence of Protein arginine N-methyltransferase 1 (Q99873 whole entry): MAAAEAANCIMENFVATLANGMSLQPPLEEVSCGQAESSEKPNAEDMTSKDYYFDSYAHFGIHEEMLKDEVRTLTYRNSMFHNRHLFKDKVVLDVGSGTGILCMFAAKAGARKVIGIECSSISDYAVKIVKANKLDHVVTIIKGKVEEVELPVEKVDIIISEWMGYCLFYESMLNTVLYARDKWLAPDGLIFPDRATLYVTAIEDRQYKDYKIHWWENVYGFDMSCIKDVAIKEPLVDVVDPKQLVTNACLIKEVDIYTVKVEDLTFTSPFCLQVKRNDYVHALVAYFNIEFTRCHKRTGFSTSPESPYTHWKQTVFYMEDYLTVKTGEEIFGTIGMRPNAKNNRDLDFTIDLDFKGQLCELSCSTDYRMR

For `COc1ccccc1CN1C/C(=C\c2ccc(O)c(Br)c2)C(=O)/C(=C/c2ccc(O)c(Br)c2)C1`, the inhibition result in experiment [1] was “inactive”.
As for `COc1ccc(CN2C/C(=C\c3ccc(O)c(Br)c3)C(=O)/C(=C/c3ccc(O)c(Br)c3)C2)cc1`, the inhibition entry in experiment [1] is “inactive”.
In the case of `O=C1/C(=C/c2ccc(O)c(Br)c2)CN(Cc2ccccc2Cl)C/C1=C\c1ccc(O)c(Br)c1`, the half-inhibitory concentration (IC50) in experiment [2] was 12.5 µM; in experiment [3], more than 667 µM; in experiment [4] it was more than 667 µM.
As to `O=C1/C(=C/c2ccc(O)c(Br)c2)CN(CCc2ccccc2)C/C1=C\c1ccc(O)c(Br)c1`, the results for the IC50 in experiment [2], in experiment [3] and in experiment [4] were 14.8 µM, more than 667 µM and more than 667 µM, respectively.
For `COc1cccc(CN2C/C(=C\c3ccc(O)c(Br)c3)C(=O)/C(=C/c3ccc(O)c(Br)c3)C2)c1`, the inhibition result in experiment [1] was “inactive”.
For `O=C1/C(=C/c2ccc(O)c(Br)c2)CN(CCCc2ccccc2)C/C1=C\c1ccc(O)c(Br)c1`, the inhibition entry in experiment [1] was “inactive”. Further, the IC50 in experiment [2] is 16 µM; in experiment [3], more than 667 µM; in experiment [4], more than 667 µM.
On to `Cc1ccccc1CN1C/C(=C\c2ccc(O)c(Br)c2)C(=O)/C(=C/c2ccc(O)c(Br)c2)C1`, for which the results for the half-inhibitory concentration (IC50) in experiment [2], in experiment [3] and in experiment [4] were 10.3 µM, more than 667 µM and more than 667 µM, respectively.
`O=C1/C(=C/c2ccc(O)c(Br)c2)CN(Cc2ccc(Cl)cc2)C/C1=C\c1ccc(O)c(Br)c1`: the concentration for half-maximal inhibition (IC50) is 12.2 µM in experiment [2], more than 667 µM in experiment [3] and more than 600 µM in experiment [4].
Consider `Cc1ccc(CN2C/C(=C\c3ccc(O)c(Br)c3)C(=O)/C(=C/c3ccc(O)c(Br)c3)C2)cc1`, for which, in experiment [1], the inhibition result is “inactive”. Further, the concentration for half-maximal inhibition (IC50) was 11.9 µM in experiment [2], more than 667 µM in experiment [3] and more than 333 µM in experiment [4].

Source of the values: ChEMBL document CHEMBL1799916, “Novel 3,5-bis(bromohydroxybenzylidene)piperidin-4-ones as coactivator-associated arginine methyltransferase 1 inhibitors: enzyme selectivity and cellular activity” (J Med Chem, 2011).
